From ChEMBL document CHEMBL2380272, “Biological evaluation of bisbenzaldehydes against four Mycobacterium species” (Eur J Med Chem, 2013)
≈ marks a conversion by molar mass, not a printed value.

Test system: Mycobacterium tuberculosis variant bovis
Assay: Antimycobacterial activity against Mycobacterium bovis AN5 assessed as growth inhibition after 6 days by luciferase reporter gene assay
Type: functional
Conditions: AN5, 144 h
Method in brief: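 Mycobacteria carrying the pSMT1 luciferase reporter plasmid. Compounds came from 10 mM DMSO stocks and were serially diluted in 7H9 + 10% FCS. Thawed bacteria were filtered, recovered 1 h at 37 °C, then added at 50 000 RLU/mL. After 6 days of culture, light was read for 10 s after adding 1% n-decanal. Triplicates were run, and MIC50 was the concentration giving 50% growth inhibition.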

SMILES | MIC50
O=Cc1ccc(OCCCCCOc2ccc(C=O)cc2)cc1 | 1.69 µM (≈ 0.528 µg/mL)
NNC(=O)c1ccncc1 [ISONIAZID] | < 0.1 µM
O=Cc1ccc(OCCCCCCCCCCOc2ccc(C=O)cc2)cc1 | 0.81 µM (≈ 0.31 µg/mL)
O=Cc1ccc(OCCOc2ccc(C=O)cc2)cc1 | 2.41 µM (≈ 0.651 µg/mL)
O=Cc1ccc(OCCCCCCCOc2ccc(C=O)cc2)cc1 | 0.97 µM (≈ 0.33 µg/mL)
O=Cc1ccc(OCCCCCCCCCCCOc2ccc(C=O)cc2)cc1 | 0.71 µM (≈ 0.282 µg/mL)
O=Cc1ccc(OCCCCCCOc2ccc(C=O)cc2)cc1 | 0.94 µM (≈ 0.307 µg/mL)
O=Cc1ccc(OCCCCCCCCCOc2ccc(C=O)cc2)cc1 | 1.01 µM (≈ 0.372 µg/mL)
O=Cc1ccc(OCCCOc2ccc(C=O)cc2)cc1 | 2.65 µM (≈ 0.753 µg/mL)
O=Cc1ccc(OCOc2ccc(C=O)cc2)cc1 | 2.93 µM (≈ 0.751 µg/mL)
O=Cc1ccc(OCCCCCCCCOc2ccc(C=O)cc2)cc1 | 0.95 µM (≈ 0.337 µg/mL)
O=Cc1ccc(OCCCCCCCCCCCCOc2ccc(C=O)cc2)cc1 | 0.64 µM (≈ 0.263 µg/mL)
O=Cc1ccc(OCCCCOc2ccc(C=O)cc2)cc1 | 2.51 µM (≈ 0.749 µg/mL)
